TRPC6 activator: mouse TRPC6 channel activators, primary screen, cell-based, HEK293, membrane potential dye; actives 0.13% (n = 310,000); AID 2550, 2010; B-score at 10 µM; HEK293-TRPC6 membrane potential dye fluorescence; stronger effect = higher value;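 active = B-score of the integrated fluorescence ratio above library mean plus 3 SD, and starting fluorescence ratio within library mean plus 5 SD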;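 also: higher score means more depolarization so channel activation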
TRPC4 agonist: activators of mouse TRPC4 channel, primary screen, Fluo4 calcium, HEK293 TRPC4beta/mu-opioid cells; Short transient receptor potential channel 4 (Mus musculus), Q9QUQ5; Fluo4 calcium fluorescence; stronger effect = higher value; B-score at 10 µM; actives 0.49% (n = 310,000); AID 2237, 2010;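 active = B-score above 5 SD of library B-scores, and initial fluorescence ratio not above library mean plus 5 SD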;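 also: positive B-score marks a calcium rise read as TRPC4 activation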
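Material: TRPC4beta and mu-opioid receptor HEK293 stable cells | Incubation: 45 min room-temperature Fluo4 loading, 110 s read | Detection: Kinetic Fluo4 calcium fluorescence | Measure: Integrated baseline-normalised fluorescence ratio, converted to per-well B score | Benchmarks: Low control buffer alone, high control maximal DAMGO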
TRPC6 inhibitor: mouse TRPC6 channel inhibitors, primary screen, cell-based, HEK293, membrane potential dye; actives 1.1% (n = 310,000); ACh-evoked depolarization; stronger effect = lower value; B-score at 10 µM; Short transient receptor potential channel 6 (Mus musculus), Q61143; AID 2553, 2010;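 active = B-score under library mean minus 3 SD, initial fluorescence not abnormally high, positive integrated signal ratio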;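 also: B-score derived from integrated fluorescence ratio over the kinetic read; more negative B-score means stronger inhibition of depolarization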
TRPC4 potent: positive allosteric modulators of TRPC4, primary screen, cell-based, mouse TRPC4beta, HEK293 mu-opioid, Fluo-4 calcium | Short transient receptor potential channel 4 (Mus musculus), Q9QUQ5 | DAMGO EC20, Fluo-4 Ca2+ flux; stronger effect = higher value | B-score at 10 µM | actives 0.42% (n = 310,000) | AID 2227, 2009;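 active = B-score of calcium response area above 5 SD of library B-scores, with initial fluorescence ratio within 5 SD of library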
FID counter: compounds displacing fluorescent DNA intercalator, primary screen, artefact control for HCV NS3 helicase inhibitor project, biochemical, FID fluorescence | DNA fluorescent intercalator displacement | inhibition, % at 7.9 µM | actives 0.17% (n = 290,000) | AID 1845, 2009; in the data active = inhibition above about 37%;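 also: higher means more ethidium bromide displaced from hairpin DNA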
TRPC4 inh: inhibitors of mouse TRPC4 channel, primary screen, Fluo4 calcium, HEK293 TRPC4beta/mu-opioid cells; Short transient receptor potential channel 4 (Mus musculus), Q9QUQ5; DAMGO-evoked Fluo4 calcium flux; stronger effect = lower value; B-score at 10 µM; actives 0.39% (n = 300,000); AID 2247, 2010;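 active = B-score over 3 SD under the library average, no early fluorescence shift, positive overall ratio signal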
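test system = HEK293 cells with stable TRPC4beta plus mu-opioid receptor expression | detection = Fluo4 Ca2+ flux fluorescence | read-out = integrated fluorescence ratio relative to baseline, converted to per-well B score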
TRPC4 spec 2: second selectivity test of TRPC6 inhibitors: effect on mouse TRPC4; shares compounds with TRPC6 inhibitor; HEK293 TRPC4/MOR, membrane potential dye fluorescence; channel activated by saturating DAMGO dose; inhibition, % at 10 µM; actives 42% (n = 920);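 active = compounds whose fluorescence signal differed from control wells by over 3 SD, either direction, in both duplicate plates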
TRPC4 spec: mouse TRPC4 modulation by TRPC6 hits, confirmation, selectivity assay for TRPC6 inhibitor project, cell-based, HEK293 TRPC4/mu-opioid, membrane potential dye. activity change, negative = inhibition, % at 10 µM. actives 61% (n = 920). shares compounds with TRPC6 inhibitor. membrane potential fluorescence. AID 2777, 2010;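 active = rise or fall in signal beyond 3 SD of buffer-only wells in both replicate plates, either sign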;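 also: integrated kinetic ratio of fluorescence range over baseline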
HEK293 MPD ctr 2-1: nonspecific membrane potential effects, parental HEK293, confirmation, counter-screen for TRPC6 inhibitor project, cell-based, second counter screen. shares compounds with TRPC6 inhibitor. parental HEK293 membrane potential dye fluorescence; maximal acetylcholine challenge after compound addition. signal change vs control, % at 10 µM. actives 31% (n = 920). AID 2779, 2010;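 active = membrane potential signal moving either way by over 3 SD of the maximum-effect control, in both duplicate plates, meaning non-specific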
HEK293 MPD ctr-1: membrane potential modulation in parental HEK293, confirmation, counter-screen for TRPC6 inhibitor project, cell-based; shares compounds with TRPC6 inhibitor; parental HEK293 membrane potential dye fluorescence; membrane potential signal change, % at 10 µM; actives 60% (n = 920); AID 2780, 2010;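 active = membrane potential signal shifting up or down by more than 3 SD of buffer-only wells, on both duplicate plates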
HEK293 MPD ctr-2: parental HEK293 membrane potential modulation, confirmation, counter-screen for TRPC6 modulator project, cell-based; shares compounds with TRPC6 inhibitor; membrane potential dye fluorescence; membrane potential signal change, % at 10 µM; actives 51% (n = 2,400); AID 488924, 2010;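 active = membrane potential signal moves up or down beyond 5 SD from buffer-only wells, on both duplicate plates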
HEK293 MPD ctr 2-2: parental HEK293 nonspecific activity of TRPC6 modulators, second screen. shares compounds with TRPC6 inhibitor. membrane potential dye fluorescence; after compound, maximal acetylcholine stimulation. inhibition, % at 10 µM. actives 14% (n = 2,400);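 active = membrane potential signal drops by more than 5 SD from the mean control signal, in both duplicate plates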
TRPC4 ctr mod: TRPC4 modulation by TRPC6 hit compounds, confirmation, selectivity assay for TRPC6 modulator project, cell-based, HEK293 TRPC4/mu-opioid, membrane potential dye, mouse; membrane potential fluorescence; percent change from control (negative = decrease, positive = increase), % at 10 µM; actives 69% (n = 2,400); shares compounds with TRPC6 inhibitor;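 active = membrane potential signal moved up or down beyond 5 SD of buffer control wells, in both duplicate plates, actives on both sides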
TRPC4/MOR inh 2: mouse TRPC4 off-target activity of TRPC6 modulators, second screen. shares compounds with TRPC6 inhibitor. HEK293 TRPC4/mu-opioid, membrane potential dye fluorescence; stimulated with maximal-effect DAMGO. inhibition, % at 10 µM. actives 55% (n = 2,400);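 active = drop in membrane potential signal beyond 5 SD of the control wells in both duplicate plates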;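 also: TRPC4 counter screen for TRPC6 hits run under conditions tuned for TRPC6 not TRPC4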
TRPC6 inh conf: mouse TRPC6 channel inhibitors, confirmation, HEK293 cells, membrane potential dye, duplicate. shares compounds with TRPC6 inhibitor. ACh-evoked depolarization. inhibition, % at 10 µM. actives 43% (n = 3,300). AID 488960, 2010;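 active = fluorescence ratio falls more than 5 SD below the full-stimulation control mean, in both duplicate runs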;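 also: integrated fluorescence ratio of peak minus minimum over baseline after agonist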
TRPC6 act confirm: mouse TRPC6 channel activators, confirmation, HEK293 cells, membrane potential dye, duplicate; shares compounds with TRPC6 inhibitor; HEK293-TRPC6 membrane potential dye fluorescence, FDSS; activation, % at 10 µM; actives 11% (n = 2,800);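 active = ratio signal rise beyond 5 SD above unstimulated control wells' mean, seen in both duplicate runs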
Of the large screens only hits and unclear results are named; the others gave an inactive call (follow-up assays come after a bar, where shown). Rows were chosen to be rich in hits. Some 2.3% of all compounds tested hit in one or more screens of this group.

CCN1C(=O)c2ccccc2S(=O)(=O)c2ccc(C(=O)NCCOC)cc21	none
Cc1ccc(Nc2c(-c3ccc(N4CCOCC4)cc3)nc3ncccn23)cc1C	TRPC6 inhibitor -6.07 | HEK293 MPD ctr-2 inactive | HEK293 MPD ctr 2-2 inactive | TRPC4 ctr mod -26.0% | TRPC4/MOR inh 2 80.0% | TRPC6 inh conf inactive | TRPC6 act confirm inactive
CN(c1ccccc1)P(=O)(N(C)c1ccccc1)N(C)c1ccccc1	TRPC6 inhibitor -9.51 | TRPC4 spec 2 inactive | TRPC4 spec 28.9% | HEK293 MPD ctr 2-1 inactive | HEK293 MPD ctr-1 14.8% | TRPC6 inh conf 66.2%
CC(C)(C)C1CCC(OC(=O)C[N+]2(C)CCCCC2)CC1 (configuration not stated)	none
Cc1ccc(OCCCCCCN2CCNCC2)cc1	TRPC6 inhibitor -6.73 (no result: FID counter) | TRPC4 spec 2 47.5% | TRPC4 spec 0.1% | HEK293 MPD ctr 2-1 inactive | HEK293 MPD ctr-1 7.4% | TRPC6 inh conf inactive | TRPC6 act confirm inactive
